From ChEMBL document CHEMBL4028892, “Discovery of a 1-Methyl-3,4-dihydronaphthalene-Based Sphingosine-1-Phosphate (S1P) Receptor Agonist Ceralifimod (ONO-4641). A S1P1 and S1P5 Selective Agonist for the Treatment of Autoimmune Diseases” (J Med Chem, 2017)

Experiments:
[1] = species: Homo sapiens; test: Selectivity ratio of EC50 for human S1P3 receptor to EC50 for human S1P1 receptor
Outline: (§1)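 Fura2 Ca2+ assay in CHO-K1 cells stably expressing human S1P1 or S1P3. Cells were loaded with 5 μM Fura2-AM in Ham's F12 (10% FBS, 20 mM HEPES pH 7.4, 2.5 mM probenecid) for 60 min at 37 °C, then washed. After a 30 s baseline, compound was added (0.1 nM–30 μM final, DMSO), then 100 nM S1P 5 min later. Ratio read every 3 s (ex 340/380, em 500 nm). Increase ratio (%) = B/A×100 against the DMSO-well S1P peak; EC50 taken from the concentration series; mean of ≥2 data points.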

[2] = molecular target: Sphingosine 1-phosphate receptor 3 (Homo sapiens, UniProt Q99500); test: Agonist activity at human S1P3 receptor expressed in CHO-K1 cells assessed as increase in S1P-stimulated calcium influx preincubated for 5 mins followed by S1P stimulation measured every 3 secs by fluorescence method; format: cell-based
[3] = molecular target: T1, Sphingosine 1-phosphate receptor 1 (Homo sapiens, UniProt P21453); test: Agonist activity at human S1P1 receptor expressed in CHO-K1 cells assessed as increase in S1P-stimulated calcium influx preincubated for 5 mins followed by S1P stimulation measured every 3 secs by fluorescence method; format: functional, cell-based; outline: as §1
[4] = system: Mus musculus; test: Decrease in peripheral lymphocyte levels in po dosed BALB/c mouse at 4 hrs by automated hematology analyzer; format: functional
Outline: (§2)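 Compound given orally to 6-week-old male BALB/c mice. At 4 or 24 h, blood was taken from the abdominal aorta under ether anaesthesia and lymphocytes counted on an automated haematology analyser. Counts expressed as % of the vehicle-group mean; ED50 is the dose lowering counts to 50%. One experiment, five mice.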

[5] = system: Mus musculus; test: Decrease in peripheral lymphocyte levels in po dosed BALB/c mouse at 24 hrs by automated hematology analyzer; format: functional; outline: as §2
[6] = molecular target: T1, Sphingosine 1-phosphate receptor 1; test: Agonist activity at human S1P1 receptor expressed in CHO-K1 cells assessed as inhibition of forskolin-stimulated cAMP accumulation after 30 mins by ELISA; format: functional, cell-based
[7] = molecular target: Sphingosine 1-phosphate receptor 5 (Homo sapiens, UniProt Q9H228); test: Agonist activity at human S1P5 receptor expressed in CHO-K1 cells assessed as inhibition of forskolin-stimulated cAMP accumulation after 30 mins by ELISA; format: functional, cell-based
[8] = molecular target: S1P3 receptor (sphingosine 1-phosphate receptor 3) (Homo sapiens, UniProt Q99500); test: Agonist activity at human S1P3 receptor expressed in CHO-K1 cells assessed as increase in S1P-stimulated calcium influx at 30 uM preincubated for 5 mins followed by S1P stimulation measured every 3 secs by fluorescence method relative to control; format: cell-based; settings: CHO-K1 cells expressing human S1P3 receptor, read-out: max activation; outline: as §1
[9] = Protein binding in cynomolgus monkey serum at 50 to 5000 ng/ml after 10 mins by ultracentrifugation method; format: ADME, cell-free, Macaca fascicularis; settings: read-out: PB
Outline: (§3)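 Serum protein binding measured at compound concentrations of 50, 500 and 5,000 ng/mL. Mean of four binding experiments.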

[10] = Metabolic stability in human liver microsomes assessed as parent compound remaining after 2 hrs by radio-HPLC method; format: ADME, microsome; settings: read-out: Stability
Outline: (§4)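 Tritium-labelled compound incubated for 2 h in liver microsomes of each species. Read-out was % of unchanged form remaining; mean of two experiments.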

[11] = Protein binding in mouse serum at 50 to 5000 ng/ml after 10 mins by ultracentrifugation method; format: ADME, cell-free; settings: read-out: PB; outline: as §3
[12] = Metabolic stability in Sprague-Dawley rat liver microsomes assessed as parent compound remaining after 2 hrs by radio-HPLC method; format: ADME, microsome; settings: read-out: Stability; outline: as §4
[13] = Protein binding in Lewis rat serum at 50 to 5000 ng/ml after 10 mins by ultracentrifugation method; format: ADME, cell-free; settings: read-out: PB; outline: as §3
[14] = Protein binding in human serum at 50 to 5000 ng/ml after 10 mins by ultracentrifugation method; format: ADME, cell-free; settings: read-out: PB; outline: as §3
[15] = Metabolic stability in mouse liver microsomes assessed as parent compound remaining after 2 hrs by radio-HPLC method; format: ADME, microsome; settings: read-out: Stability; outline: as §4
[16] = Metabolic stability in cynomolgus monkey liver microsomes assessed as parent compound remaining after 2 hrs by radio-HPLC method; format: ADME, Macaca fascicularis, microsome; settings: read-out: Stability; outline: as §4
[17] = Protein binding in Sprague-Dawley rat serum at 50 to 5000 ng/ml after 10 mins by ultracentrifugation method; format: ADME, cell-free; settings: read-out: PB; outline: as §3

T1 sequence (P21453 whole entry): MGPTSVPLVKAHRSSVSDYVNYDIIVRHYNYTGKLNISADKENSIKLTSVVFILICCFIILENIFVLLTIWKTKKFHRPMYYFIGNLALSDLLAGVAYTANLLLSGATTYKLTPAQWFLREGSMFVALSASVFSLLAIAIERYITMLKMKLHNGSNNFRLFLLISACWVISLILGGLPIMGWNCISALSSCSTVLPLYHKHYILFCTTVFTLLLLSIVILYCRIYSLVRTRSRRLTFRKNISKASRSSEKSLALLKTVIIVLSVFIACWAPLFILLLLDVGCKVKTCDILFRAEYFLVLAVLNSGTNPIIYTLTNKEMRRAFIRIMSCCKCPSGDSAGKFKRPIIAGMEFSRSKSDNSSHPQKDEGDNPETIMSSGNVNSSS
Sequence of Sphingosine 1-phosphate receptor 3 (Q99500 whole entry): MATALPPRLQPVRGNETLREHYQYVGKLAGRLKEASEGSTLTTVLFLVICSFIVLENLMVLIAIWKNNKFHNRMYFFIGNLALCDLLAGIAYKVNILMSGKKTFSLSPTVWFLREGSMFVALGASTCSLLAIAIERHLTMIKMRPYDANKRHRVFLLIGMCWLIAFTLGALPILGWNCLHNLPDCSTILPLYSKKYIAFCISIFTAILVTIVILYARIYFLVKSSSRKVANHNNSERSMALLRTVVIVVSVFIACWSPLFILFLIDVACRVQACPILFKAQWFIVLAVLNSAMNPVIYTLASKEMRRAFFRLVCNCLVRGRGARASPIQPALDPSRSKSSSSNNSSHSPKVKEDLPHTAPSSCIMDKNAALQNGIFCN
Sequence of Sphingosine 1-phosphate receptor 5 (Q9H228 whole entry): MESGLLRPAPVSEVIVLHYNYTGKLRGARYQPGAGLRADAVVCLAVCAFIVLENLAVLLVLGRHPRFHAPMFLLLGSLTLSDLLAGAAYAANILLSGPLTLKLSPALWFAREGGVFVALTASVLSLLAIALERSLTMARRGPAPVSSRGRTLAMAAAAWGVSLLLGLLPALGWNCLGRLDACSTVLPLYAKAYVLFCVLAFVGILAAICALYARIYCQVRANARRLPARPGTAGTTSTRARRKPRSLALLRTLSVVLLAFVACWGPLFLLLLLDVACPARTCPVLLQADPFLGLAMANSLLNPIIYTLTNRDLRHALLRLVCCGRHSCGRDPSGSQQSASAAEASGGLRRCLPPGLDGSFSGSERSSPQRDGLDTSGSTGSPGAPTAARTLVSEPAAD
Sequence of S1P3 receptor (sphingosine 1-phosphate receptor 3) (Q99500 whole entry): as the sequence (Q99500 whole entry) above

Ratio EC50 [1] | EC50 [2] [nM] | EC50 [3] [nM] | Structure (SMILES) | ED50 [4] [mg/kg] | also measured
12000 | 6800 | 0.58 | CCCc1ccc(COc2ccc3c(c2)CCC(CN2CC(C(=O)O)C2)=C3C)c(OC)n1 | 0.011 | 
> 3800 | > 30000 | 7.9 | CC1=C(CN2CC(C(=O)O)C2)CCc2cc(OCC3Cc4ccccc4C3)ccc21 | > 1 | 
> 56 | > 30000 | 540 | CCCc1ccc(COc2cc3c(cc2C)C(C)=C(CN2CC(C(=O)O)C2)CC3)c(OC)c1 |  | 
> 6700 | > 30000 | 4.5 | CC1=C(CN2CC(C(=O)O)C2)CCc2cc(OCc3ccc(CC(C)C)cc3Cl)ccc21 | 0.19 | 
> 25000 | > 30000 | 1.2 | CCCc1ccc(COc2ccc3c(c2C)CCC(CN2CC(C(=O)O)C2)=C3C)c(OC)n1 | 0.017 | ED50 [5]: 0.048 mg/kg; EC50 [6]: 0.19 nM; EC50 [7]: 0.92 nM
> 21000 | > 30000 | 1.4 | COc1cc(C)ccc1COc1ccc2c(c1)CCC(CN1CC(C(=O)O)C1)=C2C | > 0.1 | 
> 25000 | > 30000 | 1.2 | CCCc1ccc(COc2ccc3c(c2C)CCC(CN2CC(C(=O)O)C2)=C3C)c(OC)c1 | 0.032 | ED50 [5]: 0.072 mg/kg; EC50 [6]: 0.072 nM; EC50 [7]: 0.98 nM
> 12000 | > 30000 | 2.6 | CC1=C(CN2CC(C(=O)O)C2)CCc2cc(OCc3ccc(CC(C)C)cc3F)ccc21 | 0.073 | 
> 6000 | > 30000 | 5 | CC1=C(CN2CC(C(=O)O)C2)CCc2cc(OCc3ccc(CC(C)C)cc3)ccc21 | 0.39 | Emax at 3 s, 30 µM [8]: < 50%
> 310 | > 30000 | 97 | CC1=C(CN2CC(C(=O)O)C2)CCc2cc(OCCC3CCCc4ccccc43)ccc21 (configuration not stated) |  | 
> 8600 | > 30000 | 3.5 | CCCCc1ccc(COc2ccc3c(c2)CCC(CN2CC(C(=O)O)C2)=C3C)c(OC)c1 | 0.09 | ED50 [5]: 0.18 mg/kg
> 2300 | > 30000 | 13 | CC1=C(CN2CC(C(=O)O)C2)CCc2cc(OCc3ccc(CC(C)C)cc3C)ccc21 | 0.23 | 
1300 | 4000 | 3 | COc1cc(COc2ccc3c(c2)CCC(CN2CC(C(=O)O)C2)=C3C)ccc1CC(C)C | 0.034 | 
 |  |  | [3H]C(C1=C(C)c2ccc(OCc3ccc(CCC)cc3OC)cc2CC1)N1CC(C(=O)O)C1 (configuration not stated) |  | fraction unbound at 10 min [9]: 0.027 to 0.029; remaining at 2 h [10]: 95.2%; fraction unbound at 10 min [11]: 0.029 to 0.038; remaining at 2 h [12]: 92.6%; fraction unbound at 10 min [13]: 0.023 to 0.028; fraction unbound at 10 min [14]: 0.029 to 0.032; remaining at 2 h [15]: 93.3%; remaining at 2 h [16]: 94.1%; fraction unbound at 10 min [17]: 0.018 to 0.023
> 3200 | 5500 | 1.7 | CC1=C(CN2CC(C(=O)O)C2)CCc2cc(OCCC3CCc4ccccc43)ccc21 (configuration not stated) | > 1 | 
9300 | 9300 | 1 | COc1cc(CC(C)C)ccc1COc1ccc2c(c1)CCC(CN1CC(C(=O)O)C1)=C2C | 0.0092 | ED50 [5]: 0.04 mg/kg
> 1600 | > 30000 | 19 | CC1=C(CN2CC(C(=O)O)C2)CCc2cc(OCC3CCc4ccccc4C3)ccc21 (configuration not stated) |  | 
> 52000 | > 30000 | 0.58 | CCc1ccc(COc2ccc3c(c2)CCC(CN2CC(C(=O)O)C2)=C3C)c(OC)c1 | 0.026 | ED50 [5]: 0.3 mg/kg
> 190 | > 10000 | 54 | CC1=C(CN2CC(C(=O)O)C2)CCc2cc(OCc3ccc4ccccc4c3)ccc21 |  | 
> 530 | > 30000 | 57 | CCCc1cc(OC)c(COc2ccc3c(c2)CCC(CN2CC(C(=O)O)C2)=C3C)cn1 | > 0.1 | 
> 4500 | > 30000 | 6.6 | COc1cc(CC(C)(C)O)ccc1COc1ccc2c(c1)CCC(CN1CC(C(=O)O)C1)=C2C | 0.16 | 
1700 |  |  | CC1=C(CN2CC(C(=O)O)C2)CCc2cc(OCCCc3ccccc3)ccc21 | 0.4 | 
